Calls of active or inactive are those of the source. The calls are words filed in the database; no cut-off is given here.
How the values were obtained:
MC65 = assay: Inhibition of mitochondrial complex 1 in human MC65 cells assessed as protective potency concentration; assay type: cell-based
Mus musculus [1] = organism: Mus musculus; assay: Inhibition of mitochondrial complex 1 in permeabilized mouse brain mitochondria assessed as reduction in ROS production at 1 uM incubated for 1 hr after TC removal by Amplex Red and horseradish peroxidase based assay
[2] = Drug localization in mitochondria human MC65 cells at 3 uM incubated for 3.5 hrs by immunocytochemistry; assay type: ADME; settings: mc65, 3.5 h
How it was run: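 MC65 cells plated 24 h on poly-D-lysine coverslips, given 3 μM probe for 3.5 h, then MitoTracker Red (300 nM) for 30 min. Fixed in 4% formaldehyde 15 min, DAPI-stained, mounted. Imaged by confocal microscopy (63x/1.40 oil) and analysed for colocalization coefficients.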

[3] = Drug localization in mitochondria mouse cortical neuron at 25 uM incubated for 4 hrs by immunocytochemistry; assay type: ADME; settings: cortical neurone
How it was run: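 Mouse primary cortical neurons (E15.5 C57BL/6J cortex, DIV 10–12; cytarabine 1 μM from DIV 3–6) given 25 μM probe for 4 h, then Mitotracker Red CMXRos (25 nM) for 30 min. Washed by half-media exchanges with phenol-red-free medium. Imaged live by confocal microscopy, 63x/1.4 NA oil objective.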

Mus musculus [4] = organism: Mus musculus; assay: Binding affinity to purified C57BL/6 mouse cerebral cortex mitochondrial complex 1 assessed as labelling of 75 kDa sub unit at 1 to 10 uM incubated for 45 mins under irradiation by SDS-PAGE analysis; settings: Mitochondria, dose microM 1-10, time 45.0 min
How it was run: (§1)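 Preincubated with DMSO or competitor 45 min at 4 °C, then photoaffinity probe added for 30 min at 4 °C. Irradiated 365 nm, 10 min on ice, then run on SDS-PAGE. Read by in-gel fluorescence (488 nm excitation), or after streptavidin pull-down by silver stain. Three independent experiments.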

Mus musculus [5] = organism: Mus musculus; assay: Binding affinity to purified C57BL/6 mouse cerebral cortex mitochondrial complex 1 assessed as labelling of 51 kDa sub unit at 1 to 10 uM incubated for 45 mins under irradiation by SDS-PAGE analysis; settings: Mitochondria, dose microM 1-10, time 45.0 min; how it was run: as §1
Mus musculus [6] = organism: Mus musculus; assay: Binding affinity to purified C57BL/6 mouse cerebral cortex mitochondrial complex 1 assessed as labelling of 24 kDa sub unit at 1 to 10 uM incubated for 45 mins under irradiation by SDS-PAGE analysis; settings: Mitochondria, dose microM 1-10, time 45.0 min; how it was run: as §1
Mus musculus [7] = organism: Mus musculus; assay: Binding affinity to purified C57BL/6 mouse cerebral cortex mitochondrial complex 1 assessed as labelling of 13 kDa sub unit at 1 to 10 uM incubated for 45 mins under irradiation by SDS-PAGE analysis; settings: Mitochondria, dose microM 1-10, time 45.0 min; how it was run: as §1
Mus musculus [8] = organism: Mus musculus; assay: Binding affinity to purified C57BL/6 mouse cerebral cortex mitochondrial complex 1 assessed as labelling of IF site ( 49 kDa) sub unit at 1 to 10 uM incubated for 45 mins under irradiation by SDS-PAGE analysis; settings: Mitochondria, dose microM 1-10, time 45.0 min; how it was run: as §1
Mus musculus [9] = organism: Mus musculus; assay: Binding affinity to purified C57BL/6 mouse cerebral cortex mitochondrial complex 1 assessed as labelling of 51 kDa sub unit at 10 uM in presence of ZCM-I-1 incubated for 45 mins under irradiation by SDS-PAGE analysis; settings: Mitochondria; how it was run: as §1
Mus musculus [10] = organism: Mus musculus; assay: Binding affinity to purified C57BL/6 mouse cerebral cortex mitochondrial complex 1 assessed as labelling of 24 kDa sub unit at 10 uM in presence of ZCM-I-1 incubated for 45 mins under irradiation by SDS-PAGE analysis; settings: Mitochondria; how it was run: as §1
Mus musculus [11] = organism: Mus musculus; assay: Binding affinity to purified C57BL/6 mouse cerebral cortex mitochondrial complex 1 assessed as labelling of 13 kDa sub unit at 10 uM in presence of ZCM-I-1 incubated for 45 mins under irradiation by SDS-PAGE analysis; settings: Mitochondria; how it was run: as §1
Mus musculus [12] = organism: Mus musculus; assay: Binding affinity to purified C57BL/6 mouse cerebral cortex mitochondrial complex 1 assessed as labelling of IF site ( 49 kDa) sub unit at 10 uM in presence of ZCM-I-1 incubated for 45 mins under irradiation by SDS-PAGE analysis; settings: Mitochondria; how it was run: as §1
Mus musculus [13] = organism: Mus musculus; assay: Binding affinity to purified C57BL/6 mouse cerebral cortex mitochondrial complex 1 assessed as labelling of 75 kDa sub unit at 10 uM in presence of NADH incubated for 45 mins under irradiation by SDS-PAGE analysis; settings: Mitochondria; how it was run: as §1
Mus musculus [14] = organism: Mus musculus; assay: Binding affinity to purified C57BL/6 mouse cerebral cortex mitochondrial complex 1 assessed as labelling of 51 kDa sub unit at 10 uM in presence of NADH incubated for 45 mins under irradiation by SDS-PAGE analysis; settings: Mitochondria; how it was run: as §1
Mus musculus [15] = organism: Mus musculus; assay: Binding affinity to purified C57BL/6 mouse cerebral cortex mitochondrial complex 1 assessed as labelling of 24 kDa sub unit at 10 uM in presence of NADH incubated for 45 mins under irradiation by SDS-PAGE analysis; settings: Mitochondria; how it was run: as §1
Mus musculus [16] = organism: Mus musculus; assay: Binding affinity to purified C57BL/6 mouse cerebral cortex mitochondrial complex 1 assessed as labelling of 13 kDa sub unit at 10 uM in presence of NADH incubated for 45 mins under irradiation by SDS-PAGE analysis; settings: Mitochondria; how it was run: as §1
Mus musculus [17] = organism: Mus musculus; assay: Binding affinity to purified C57BL/6 mouse cerebral cortex mitochondrial complex 1 assessed as labelling of 49 kDa sub unit at 10 uM in presence of NADH incubated for 45 mins under irradiation by SDS-PAGE analysis; settings: Mitochondria; how it was run: as §1
Mus musculus [18] = organism: Mus musculus; assay: Binding affinity to purified C57BL/6 mouse cerebral cortex mitochondrial complex 1 assessed as labelling of 49 kDa sub unit at 10 uM in presence of FMN incubated for 45 mins under irradiation by SDS-PAGE analysis; settings: Mitochondria; how it was run: as §1
Mus musculus [19] = organism: Mus musculus; assay: Binding affinity to purified C57BL/6 mouse cerebral cortex mitochondrial complex 1 assessed as labelling of 13 kDa sub unit at 10 uM in presence of FMN incubated for 45 mins under irradiation by SDS-PAGE analysis; settings: Mitochondria; how it was run: as §1
Mus musculus [20] = organism: Mus musculus; assay: Binding affinity to purified C57BL/6 mouse cerebral cortex mitochondrial complex 1 assessed as labelling of 24 kDa sub unit at 10 uM in presence of FMN incubated for 45 mins under irradiation by SDS-PAGE analysis; settings: Mitochondria; how it was run: as §1
Mus musculus [21] = organism: Mus musculus; assay: Binding affinity to purified C57BL/6 mouse cerebral cortex mitochondrial complex 1 assessed as labelling of 51 kDa sub unit at 10 uM in presence of FMN incubated for 45 mins under irradiation by SDS-PAGE analysis; settings: Mitochondria; how it was run: as §1
Mus musculus [22] = organism: Mus musculus; assay: Binding affinity to purified C57BL/6 mouse cerebral cortex mitochondrial complex 1 assessed as labelling of 75 kDa sub unit at 10 uM in presence of FMN incubated for 45 mins under irradiation by SDS-PAGE analysis; settings: Mitochondria; how it was run: as §1
Mus musculus [23] = organism: Mus musculus; assay: Binding affinity to purified C57BL/6 mouse cerebral cortex mitochondrial complex 1 assessed as labelling of 75 kDa sub unit at 10 uM in presence of IQ site inhibitor rotenone incubated for 45 mins under irradiation by SDS-PAGE analysis; settings: Mitochondria; how it was run: as §1
Mus musculus [24] = organism: Mus musculus; assay: Binding affinity to purified C57BL/6 mouse cerebral cortex mitochondrial complex 1 assessed as labelling of 51 kDa sub unit at 10 uM in presence of IQ site inhibitor rotenone incubated for 45 mins under irradiation by SDS-PAGE analysis; settings: Mitochondria; how it was run: as §1
Mus musculus [25] = organism: Mus musculus; assay: Binding affinity to purified C57BL/6 mouse cerebral cortex mitochondrial complex 1 assessed as labelling of 24 kDa sub unit at 10 uM in presence of IQ site inhibitor rotenone incubated for 45 mins under irradiation by SDS-PAGE analysis; settings: Mitochondria; how it was run: as §1
Mus musculus [26] = organism: Mus musculus; assay: Binding affinity to purified C57BL/6 mouse cerebral cortex mitochondrial complex 1 assessed as labelling of 13 kDa sub unit at 10 uM in presence of IQ site inhibitor rotenone incubated for 45 mins under irradiation by SDS-PAGE analysis; settings: Mitochondria; how it was run: as §1
Mus musculus [27] = organism: Mus musculus; assay: Binding affinity to purified C57BL/6 mouse cerebral cortex mitochondrial complex 1 assessed as labelling of 49 kDa sub unit at 10 uM in presence of IQ site inhibitor rotenone incubated for 45 mins under irradiation by SDS-PAGE analysis; settings: Mitochondria; how it was run: as §1
Mus musculus [28] = organism: Mus musculus; assay: Binding affinity to purified C57BL/6 mouse cerebral cortex mitochondrial complex 1 assessed as labelling of 75 kDa sub unit at 10 uM in presence of ZCM-I-1 incubated for 45 mins under irradiation by SDS-PAGE analysis; settings: Mitochondria; how it was run: as §1

COc1ccc2[nH]cc(CCNC(=O)C(CCC3(CCc4cn(CCCNc5ccc([N+](=O)[O-])c6nonc56)nn4)N=N3)C(=O)CCc3ccc(O)cc3)c2c1 (centres undefined)
INH (MC65): 96.8 nM
inhibition (Mus musculus [1]): inactive
Drug uptake [2]: Active
Drug uptake [3]: Active
Activity (Mus musculus [4]): Active
Activity (Mus musculus [5]): Active
Activity (Mus musculus [6]): Active
Activity (Mus musculus [7]): Active
Activity (Mus musculus [8]): Active
Activity (Mus musculus [9]): inactive
Activity (Mus musculus [10]): inactive
Activity (Mus musculus [11]): inactive
Activity (Mus musculus [12]): inactive
Activity (Mus musculus [13]): inactive
Activity (Mus musculus [14]): inactive
Activity (Mus musculus [15]): inactive
Activity (Mus musculus [16]): inactive
Activity (Mus musculus [17]): inactive
Activity (Mus musculus [18]): inactive
Activity (Mus musculus [19]): inactive
Activity (Mus musculus [20]): inactive
Activity (Mus musculus [21]): inactive
Activity (Mus musculus [22]): inactive
Activity (Mus musculus [23]): Active
Activity (Mus musculus [24]): Active
Activity (Mus musculus [25]): Active
Activity (Mus musculus [26]): Active
Activity (Mus musculus [27]): Active

COc1ccc2[nH]cc(CCNC(=O)C(CCC3(CCc4cn(CCOCCOCCNC(=O)CCCCC5SCC6NC(=O)NC65)nn4)N=N3)C(=O)CCc3ccc(O)cc3)c2c1 (centres undefined)
INH (MC65): > 3 nM
Activity (Mus musculus [28]): inactive
Activity (Mus musculus [9]): inactive
Activity (Mus musculus [10]): inactive
Activity (Mus musculus [11]): inactive
Activity (Mus musculus [12]): inactive

Reference: ChEMBL document CHEMBL4665824, “Characterization and Discovery of a Selective Small-Molecule Modulator of Mitochondrial Complex I Targeting a Unique Binding Site” (J Med Chem, 2020)
